Experimental data taken from ChEMBL document CHEMBL5126601 (ACS Med Chem Lett, 2022).
The source made the active and inactive calls. The rule behind the calls is not given here.

Legend:
Adenosine receptor A2a [1] = molecular target: T1, Adenosine receptor A2a (Homo sapiens, UniProt P29274); assay: Binding affinity to human wild type adenosine A2A receptor expressed in Expi293F cells assessed as dissociation constant by surface plasmon resonance assay
Adenosine receptor A1 = molecular target: T2, Adenosine receptor A1 (Homo sapiens, UniProt P30542); assay: Binding affinity to human wild type adenosine A1 receptor expressed in Expi293F cells assessed as dissociation constant by surface plasmon resonance assay
T2 sequence (P30542 whole entry): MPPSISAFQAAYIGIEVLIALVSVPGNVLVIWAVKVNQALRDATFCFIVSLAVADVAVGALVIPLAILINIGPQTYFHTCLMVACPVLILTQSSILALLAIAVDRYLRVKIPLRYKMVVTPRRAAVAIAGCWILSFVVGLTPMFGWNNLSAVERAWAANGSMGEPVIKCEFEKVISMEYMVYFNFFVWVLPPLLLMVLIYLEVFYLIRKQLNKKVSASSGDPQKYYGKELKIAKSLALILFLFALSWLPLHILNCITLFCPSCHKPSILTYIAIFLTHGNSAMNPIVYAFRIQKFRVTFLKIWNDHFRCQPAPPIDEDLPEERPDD

[2] = molecular target: T3, Adenosine receptor A1 (Homo sapiens) (UniProt P30542); assay: Binding affinity to human wild type adenosine A1 receptor expressed in Expi293F cells assessed as affinity off-rate by surface plasmon resonance assay
T3 sequence (whole entry): T2 sequence (P30542 whole entry)

[3] = molecular target: T3, Adenosine receptor A1 (Homo sapiens); assay: Binding affinity to human wild type adenosine A1 receptor expressed in Expi293F cells assessed as affinity on-rate by surface plasmon resonance assay
[4] = molecular target: T4, Adenosine receptor A3 (Homo sapiens) (UniProt P0DMS8); assay: Binding affinity to human wild type adenosine A3 receptor expressed in Expi293F cells assessed as affinity off-rate by surface plasmon resonance assay
T4 sequence (whole entry): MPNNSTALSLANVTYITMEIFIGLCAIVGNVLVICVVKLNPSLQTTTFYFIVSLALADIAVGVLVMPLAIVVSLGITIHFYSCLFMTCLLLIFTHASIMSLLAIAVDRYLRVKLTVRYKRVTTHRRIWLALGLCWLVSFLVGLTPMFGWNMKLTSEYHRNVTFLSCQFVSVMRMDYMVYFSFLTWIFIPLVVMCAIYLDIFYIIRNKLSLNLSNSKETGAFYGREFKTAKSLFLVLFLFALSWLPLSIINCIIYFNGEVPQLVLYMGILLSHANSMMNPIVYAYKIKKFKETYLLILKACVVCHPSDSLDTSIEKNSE

Adenosine receptor A2a [5] = molecular target: T1, Adenosine receptor A2a; assay: Antagonist activity at human adenosine A2A receptor expressed in HEK293T cells assessed as inhibition of EC20 concentration of NECA-induced cAMP accumulation by measuring fold change in potency by GloSensor cAMP accumulation assay; assay type: functional, cell-based; details: filed as antagonist
Adenosine receptor A2b [6] = molecular target: T5, Adenosine receptor A2b (Homo sapiens, UniProt P29275); assay: Binding affinity to human wild type adenosine A2B receptor expressed in Expi293F cells assessed as dissociation constant by surface plasmon resonance assay
T5 sequence (P29275 whole entry): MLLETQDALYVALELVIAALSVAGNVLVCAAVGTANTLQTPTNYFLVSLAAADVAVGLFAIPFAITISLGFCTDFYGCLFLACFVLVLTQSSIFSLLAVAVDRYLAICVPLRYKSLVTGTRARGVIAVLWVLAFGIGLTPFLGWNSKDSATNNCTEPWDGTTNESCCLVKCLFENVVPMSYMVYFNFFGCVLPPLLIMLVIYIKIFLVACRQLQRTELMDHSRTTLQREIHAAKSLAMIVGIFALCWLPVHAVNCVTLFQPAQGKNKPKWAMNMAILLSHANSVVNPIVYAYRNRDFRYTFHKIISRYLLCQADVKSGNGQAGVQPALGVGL

Adenosine receptor A3 = molecular target: T6, Adenosine receptor A3 (Homo sapiens, UniProt P0DMS8); assay: Binding affinity to human wild type adenosine A3 receptor expressed in Expi293F cells assessed as dissociation constant by surface plasmon resonance assay
T6 sequence (P0DMS8 whole entry): T4 sequence (whole entry)

Adenosine receptor A2a [7] = molecular target: T1, Adenosine receptor A2a; assay: Antagonist activity at human adenosine A2A receptor expressed in HEK293T cells assessed as inhibition of EC20 concentration of NECA-induced cAMP accumulation by GloSensor cAMP accumulation assay; assay type: functional, cell-based; details: filed as antagonist
Summary of the method: (§1)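 HEK293T cells expressing A2A, GloSensor luciferase cAMP read-out; concentration–response curves run against EC20 NECA (3 nM). Data as % of maximum NECA response; mean ± SEM of at least three independent experiments in technical duplicate. Maximum tested concentration 0.63 mM where compound supply was limited; compounds also checked in cells lacking transfected A2A.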

Adenosine receptor A2a [8] = molecular target: T1, Adenosine receptor A2a; assay: Antagonist activity at human adenosine A2A receptor expressed in HEK293T cells assessed as inhibition of 500 nM NECA-induced cAMP accumulation by GloSensor cAMP accumulation assay; details: filed as antagonist
Adenosine receptor A2b [9] = molecular target: T5, Adenosine receptor A2b; assay: Binding affinity to human wild type adenosine A2B receptor expressed in Expi293F cells assessed as affinity on-rate by surface plasmon resonance assay
Adenosine receptor A2a [10] = molecular target: T1, Adenosine receptor A2a; assay: Antagonist activity at human adenosine A2A receptor expressed in HEK293T cells assessed as inhibition of EC20 concentration of NECA-induced cAMP accumulation at 0.63 mM by GloSensor cAMP accumulation assay; assay type: functional, cell-based; details: filed as antagonist; summary of the method: as §1
Adenosine receptor A2b [11] = molecular target: T5, Adenosine receptor A2b; assay: Binding affinity to human wild type adenosine A2B receptor expressed in Expi293F cells assessed as affinity on-rate by surface plasmon resonance assay
[12] = molecular target: T7, Adenosine receptor A2b (Homo sapiens) (UniProt P29275); assay: Binding affinity to human wild type adenosine A2B receptor expressed in Expi293F cells assessed as affinity off-rate by surface plasmon resonance assay
T7 sequence (whole entry): T5 sequence (P29275 whole entry)

Adenosine receptor A2b [13] = molecular target: T5, Adenosine receptor A2b; assay: Binding affinity to human wild type adenosine A2B receptor expressed in Expi293F cells assessed as inhibition constant by surface plasmon resonance assay
Adenosine receptor A2a [14] = molecular target: T1, Adenosine receptor A2a; assay: Antagonist activity at human adenosine A2A receptor expressed in HEK293T cells assessed as inhibition of EC20 concentration of NECA-induced cAMP accumulation at higher concentration by GloSensor cAMP accumulation assay; assay type: functional, cell-based; details: filed as antagonist; summary of the method: as §1
Adenosine receptor A2a [15] = molecular target: T1, Adenosine receptor A2a; assay: Binding affinity to human wild type adenosine A2A receptor expressed in Expi293F cells assessed as inhibition constant taken from literature

T1 sequence (P29274 whole entry): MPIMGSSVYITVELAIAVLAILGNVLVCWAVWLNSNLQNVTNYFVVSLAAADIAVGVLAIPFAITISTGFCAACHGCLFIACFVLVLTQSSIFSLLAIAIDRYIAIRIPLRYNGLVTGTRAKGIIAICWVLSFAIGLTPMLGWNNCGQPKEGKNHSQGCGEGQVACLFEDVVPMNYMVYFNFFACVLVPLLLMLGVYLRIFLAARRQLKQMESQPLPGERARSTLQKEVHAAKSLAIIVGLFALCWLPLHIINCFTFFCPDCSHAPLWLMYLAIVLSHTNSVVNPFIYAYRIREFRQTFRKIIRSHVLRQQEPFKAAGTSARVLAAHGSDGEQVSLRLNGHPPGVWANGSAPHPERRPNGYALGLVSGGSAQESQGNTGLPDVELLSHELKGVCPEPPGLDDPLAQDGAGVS

| SMILES | Kd (Adenosine receptor A2a [1]) | Kd (Adenosine receptor A1) | Kd (Adenosine receptor A2b [6]) | Kd (Adenosine receptor A3) | other results |
| --- | --- | --- | --- | --- | --- |
| O=C(Nc1n[nH]c2nc(-c3ccco3)c(Br)cc12)C1CC1 | 0.56 µM | 2.12 µM | – | – | K [2]: 0.09 s⁻¹; K [3]: 4.25 10^4/M/s; K [4]: 0.041 s⁻¹; Activity (Adenosine receptor A2a [5]): Active |
| Nc1nc(N)c2nccnc2n1 | 9.6 µM | – | – | – | – |
| CC(C)n1ncc2cc(C(=O)NCc3ccco3)cnc21 | 210 µM | 27 µM | 80 µM | 400 µM | – |
| O=C1NC(=O)C(c2cccc(Cl)c2)=C1Nc1ccc(O)c(Cl)c1 | 0.11 µM | 2.21 µM | – | – | K [2]: 0.27 s⁻¹; K [3]: 1.21 10^5/M/s; Activity (Adenosine receptor A2a [5]): Active; Activity (Adenosine receptor A2a [8]): Active |
| Fc1ccc(-c2nn3ccccc3c2-c2ccncc2)cc1 [GW434756X] | 8.9 µM | 0.00605 µM | 0.28 µM | 0.74 µM | K [2]: 0.01 s⁻¹; K [3]: 1.63 10^6/M/s; ka (Adenosine receptor A2b [9]): 1.52 10^5/M/s; K [4]: 0.041 s⁻¹; Activity (Adenosine receptor A2a [10]): Active; ka (Adenosine receptor A2b [11]): 1.52 10^5/M/s; Activity (Adenosine receptor A2a [8]): Active |
| N#Cc1c(N)nc(SCc2ncc[nH]2)c(C#N)c1-c1ccc(O)cc1 | – | – | 0.0782 µM | – | ka (Adenosine receptor A2b [9]): 1.1 10^5/M/s; K [12]: 0.0086 s⁻¹; Ki (Adenosine receptor A2b [13]): 0.012 µM |
| CS(=O)(=O)c1ccc(C(=O)Nc2cccc(Cl)c2)cc1 | 13.5 µM | 7.6 µM | 19.3 µM | 18 µM | Activity (Adenosine receptor A2a [14]): Active |
| Nc1nc(Nc2ccccc2)nc2c1ncn2[C@@H]1O[C@H](CO)[C@@H](O)[C@H]1O | 0.0091 µM | – | – | – | Ki (Adenosine receptor A2a [15]): 0.076 µM |

Continued, in another order:

| Kd (Adenosine receptor A2a [1]) | Kd (Adenosine receptor A1) | Kd (Adenosine receptor A2b [6]) | Kd (Adenosine receptor A3) | SMILES | other results |
| --- | --- | --- | --- | --- | --- |
| 410 µM | 78 µM | 140 µM | 101 µM | Cc1nn(-c2ccccc2)nc1C(N)=O | – |
| 1.11 µM | 22.9 µM | 120 µM | 160 µM | Nc1ccc2nnc(-c3ccccc3)n2n1 | Activity (Adenosine receptor A2a [7]): Active |
| 1.5 µM | 2.21 µM | 107 µM | 104 µM | Nc1nc(N)nc(-c2ccccc2)n1 [BENZOGUANAMINE] | Activity (Adenosine receptor A2a [7]): Active |
| 139 µM | 122 µM | 108 µM | 102 µM | Nc1nsc(-c2ccccc2)n1 | – |
| 31.8 µM | – | – | – | NC(=O)c1ncoc1-c1ccccc1 | – |
